# Experimental data gathered from unrelated publications.
# Target: Dual specificity tyrosine-phosphorylation-regulated kinase 1B (DYRK1B, Homo sapiens, UniProt Q9Y463)
# Method: competition with immobilised ligand
Structure (SMILES),effect on,concentration,remaining binding
CCN1CCN(Cc2ccc(C(=O)Nc3ccc(C)c(Oc4ccc5c(c4)CC(=O)N5)c3)cc2C(F)(F)F)CC1,binding,1 µM,95%
COc1ccc2c(c1)O[C@H](c1ccc(OC)c(OC)c1)C[C@@H]2NC(=O)C1(c2ccc3c(c2)OC(F)(F)O3)CC1,cell-free assay,1 µM,91%
CC(C)(C)c1ccc(-c2nc(CBr)nn2-c2cccc(O)c2)cc1,cell-free assay,10 µM,78%
C[C@@H](c1ccc(-n2cnc3c(N)ncnc32)cc1)N1CCc2nn(C)c(Cc3ccccc3)c2C1=O,binding,0.1 µM,91%
O=C(c1ccc(Nc2ncc(Cl)c(-c3cc4ccccc4s3)n2)cc1)N1CCC(N2CCCC2)CC1,binding,1 µM,18%
COC(=O)Nc1nc2ccc(C(=O)c3ccccc3)cc2[nH]1,cell-free assay,10 µM,5.6%
CNCc1ccccc1-c1csc([C@H](C)Nc2nc(C)nc3cc(OC)c(OC)cc23)c1,cell-free assay,1 µM,55%
C=CC(=O)N1CCC(C(=O)NCC(=O)N2CCN(c3nc(-c4cnc(N)nc4C(F)F)nc(N4CCOCC4)n3)CC2)CC1,binding,1 µM,98%
Nc1ncc2c(n1)-c1c([nH]c3ccc(C#CC4CC4)cc13)CCCC2,binding,1 µM,77%
CN(C)c1ncnc(-c2ccc3nc(Nc4cc(CN5CCN(C(=O)CC(F)(F)F)CC5)ccn4)[nH]c3c2)c1Cl,cell-free assay,1 µM,100%
COc1cnc(Nc2cccc(S(N)(=O)=O)c2)nc1N1CCN(c2ccccc2)CC1,binding,1 µM,100%
O=C(NCCCN1CCOCC1)c1ccc(Nc2ncc(Cl)c(-c3ccc(Cl)s3)n2)cc1,binding,1 µM,13%
O=C(Nc1c[nH]nc1C(=O)NC1CCNCC1)c1cc(F)cc(F)c1,binding,1 µM,100%
O=C(N[C@H]1CCCCC/C=C\C2C[C@@]2(C(=O)O)NC(=O)[C@@H]2C[C@@H](Oc3ccncc3)CN2C1=O)OC1CCCC1 (stereo partly drawn),cell-free assay,1 µM,46%
Cc1cnc(Nc2ccc(C(=O)N3CCC(N4CCCC4)CC3)cc2)nc1-c1cc2ccccc2s1,binding,1 µM,43%
